Test results: ChEMBL document CHEMBL5108057, “Development of MAO-A and 5-HT2AR Dual Inhibitors with Improved Antidepressant Activity” (J Med Chem, 2022)
The source made the active and inactive calls. The calls are words filed in the database; no cut-off is given here.

Legend:
[1] = molecular target: T1, Amine oxidase [flavin-containing] B (Homo sapiens, UniProt P27338); assay: Inhibition of MAO-B (unknown origin) using p-tyramine as substrate preincubated for 15 mins followed by substrate addition and measured after 15 mins by Amplex red fluorescence based microplate reader assay
T1 sequence (P27338 whole entry): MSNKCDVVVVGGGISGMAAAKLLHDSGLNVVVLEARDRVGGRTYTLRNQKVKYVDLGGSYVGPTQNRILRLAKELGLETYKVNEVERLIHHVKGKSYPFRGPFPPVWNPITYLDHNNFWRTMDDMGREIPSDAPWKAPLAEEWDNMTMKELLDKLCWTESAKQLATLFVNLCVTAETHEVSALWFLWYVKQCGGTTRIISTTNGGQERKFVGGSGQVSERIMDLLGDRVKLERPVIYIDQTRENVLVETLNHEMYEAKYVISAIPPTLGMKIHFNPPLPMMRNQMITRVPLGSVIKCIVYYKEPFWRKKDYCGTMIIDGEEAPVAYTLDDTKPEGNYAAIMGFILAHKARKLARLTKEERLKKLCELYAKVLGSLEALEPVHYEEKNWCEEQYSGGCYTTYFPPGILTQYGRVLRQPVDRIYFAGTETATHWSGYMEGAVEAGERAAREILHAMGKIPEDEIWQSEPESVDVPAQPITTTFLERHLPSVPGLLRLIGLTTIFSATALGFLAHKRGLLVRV

[2] = species on record: Homo sapiens; assay: Selectivity index, ratio of IC50 for inhibition of MAO-B (unknown origin) to IC50 for inhibition of MAO-A (unknown origin)
How it was run: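 Amplex Red coupled assay. Test sample was preincubated with MAO-A or MAO-B at 37 °C for 15 min. p-Tyramine substrate working solution was added, with HRP converting the H2O2 formed to resorufin, for a further 15 min at 37 °C. Fluorescence read at Ex 545/Em 590 nm. […] SI = MAO-B IC50 / MAO-A IC50.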

[3] = species on record: Danio rerio; assay: Antidepressant activity in reserpine-induced zebrafish AB depression model assessed as fast travel at 0.1 to 1 uM pretreated for 40 mins with reserpine followed by compound addition and measured for 7 days by open field test; type: functional, organism-based; details: dose 0.1-1 µM, time 7.0 day
How it was run: (§1)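 Zebrafish were exposed to 10 mg/L reserpine for 40 min. Compound (0.1, 0.5, 1 μM) or fluoxetine (1 μM) was given 24 h later for 7 days. Fish kept at 28.5 °C on a 14 h light/10 h dark cycle. Open-field and novel tank tests were video-tracked for distance, velocity, immobility and time in the top. Mean ± SD, n = 6.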

[4] = species on record: Danio rerio; assay: Antidepressant activity in reserpine-induced zebrafish AB depression model assessed as improved locomotion at 0.1 to 1 uM pretreated for 40 mins with reserpine followed by compound addition and measured for 7 days by novel tank test; type: functional, organism-based; details: dose 0.1-1 µM, time 7.0 day; how it was run: as §1
[5] = species on record: Danio rerio; assay: Antidepressant activity in reserpine-induced zebrafish AB depression model assessed as increase in exploratory ability at 0.1 to 1 uM pretreated for 40 mins with reserpine followed by compound addition and measured for 7 days by novel tank test; type: functional, organism-based; details: dose 0.1-1 µM, time 7.0 day; how it was run: as §1
[6] = system: Mus musculus; assay: Antidepressant activity in reserpine-induced ICR mouse model assessed as increase in movement speed at 10 to 20 mg/kg pretreated with reserpine for 3 days followed by compound addition for 1 week by open field test; type: functional, organism-based; details: dose 10-20 mg/kg, time 1.0 weeks
How it was run: (§2)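 Body weight was recorded daily. OFT: 5 min session scoring distance, speed, rearing and dejection. FST and TST: 6 min, with immobility scored over the last 4 min. Mean ± SD, n = 6; one-way ANOVA and t-test.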

[7] = system: Mus musculus; assay: Antidepressant activity in reserpine-induced ICR mouse model assessed as increase in mobility at 10 to 20 mg/kg pretreated with reserpine for 3 days followed by compound addition for 1 week by open field test; type: functional, organism-based; details: dose 10-20 mg/kg, time 1.0 weeks; how it was run: as §2
[8] = system: Mus musculus; assay: Antidepressant activity in reserpine-induced ICR mouse model assessed as reduction in immobility time at 10 to 20 mg/kg pretreated with reserpine for 3 days followed by compound addition on day 4 to 10 by forced swimming test; type: functional, organism-based; details: dose 10-20 mg/kg, time 6.0 day; how it was run: as §2
[9] = system: Mus musculus; assay: Antidepressant activity in chronic unpredictable mild stress ICR mouse model assessed as reduction in depression-like behavior at 10 mg/kg administered for 2 weeks by open field test; type: functional, organism-based
How it was run: (§3)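 ICR mice received CUMS for 4 weeks: 11 stressors given randomly twice daily, 42 days in total. OFT: 5 min session scoring distance, speed, rearing and dejection. FST/TST: 6 min, with immobility scored over the last 4 min. Sucrose preference test was also run. Mean ± SD, n = 6.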

[10] = system: Mus musculus; assay: Antidepressant activity in chronic unpredictable mild stress ICR mouse model assessed as decrease in immobility time at 10 to 20 mg/kg measured after 2 weeks by tail suspension test; type: functional, organism-based; details: dose 10-20 mg/kg; how it was run: as §3
[11] = Toxicity in mouse assessed as toxic effect on liver at 10 to 20 mg/kg by H and E staining based assay; type: organism-based; details: in vivo, dose 10-20 mg/kg
How it was run: (§4)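 Mice given compound at 10 or 20 mg/kg, with fluoxetine 20 mg/kg as comparator. Paraffin tissue sections of 4 μm were cut. Staining: hematoxylin 5 min, 75% HCl-ethanol differentiation 30 s, eosin 2 min. Organs (liver, kidney, lung, heart, spleen) examined at ×400; hippocampus (CA1, CA3, DG) at ×200.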

[12] = Toxicity in mouse assessed as toxic effect on kidney at 10 to 20 mg/kg by H and E staining based assay; type: organism-based; details: in vivo, dose 10-20 mg/kg; how it was run: as §4
[13] = Toxicity in mouse assessed as toxic effect on lung at 10 to 20 mg/kg by H and E staining based assay; type: organism-based; details: in vivo, dose 10-20 mg/kg; how it was run: as §4
[14] = system: Mus musculus; assay: Antidepressant activity in reserpine-induced mouse assessed as downregulation of 5-HT2AR expression at 10 to 20 mg/kg pretreated with reserpine for 3 days followed by compound addition on day 4 to 10 by Western blot analysis; type: functional, organism-based; details: dose 10-20 mg/kg, time 6.0 day
How it was run: (§5)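 Whole-brain protein was quantified by BCA and diluted to 3 mg/mL, then run on 4−20% SDS-PAGE and blotted. Primary antibody at 4 °C overnight, secondary 1 h at room temperature. 5-HT1AR and 5-HT2AR levels are relative; mean ± SD, n = 3.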

[15] = system: Mus musculus; assay: Antidepressant activity in reserpine-induced mouse assessed as increase in 5-HT1AR expression at 10 to 20 mg/kg pretreated with reserpine for 3 days followed by compound addition on day 4 to 10 by Western blot analysis; type: functional, organism-based; details: dose 10-20 mg/kg, time 6.0 day; how it was run: as §5
[16] = system: Mus musculus; assay: Antidepressant activity in reserpine-induced mouse hippocampal tissue model assessed as increase in 5-HT level at 10 to 20 mg/kg pretreated with reserpine for 3 days followed by compound addition on day 4 to 10 by HPLC analysis; type: functional; details: dose 10-20 mg/kg; time 6 day
[17] = AUC(0 to 24 hrs) in Sprague-Dawley rat at 2 mg/kg, iv measured upto 1440 mins by LC-MS/MS analysis; type: ADME, organism-based; design: dose 2 mg/kg, time < 1440 min, route iv; details: in vivo
[18] = Half life in Sprague-Dawley rat at 2 mg/kg, iv measured upto 1440 mins by LC-MS/MS analysis; type: ADME, organism-based; details: in vivo
[19] = Cmax in Sprague-Dawley rat at 10 mg/kg, IG measured upto 1440 mins by LC-MS/MS analysis; type: ADME, organism-based; design: time < 1440 min, dose 10 mg/kg, route ig; details: in vivo, po
[20] = Clearance in Sprague-Dawley rat at 10 mg/kg, IG measured upto 1440 mins by LC-MS/MS analysis; type: ADME, organism-based; details: in vivo, po

IC50 [1]: 1050 nM | Ratio IC50 [2]: 262 | AUC(0-t) at 24 h [17]: 2230 ng·h/mL | half-life [18]: 6.31 h | Cmax [19]: 99.7 ng/mL | CL/F [20]: 346 mL/min/kg
SMILES: O=C1c2ccccc2-c2nccc3cc(OCCCCCN4CCN(c5ccccc5F)CC4)cc1c23
Activity [3]: Active | Activity [4]: Active | Activity [5]: Active | Activity [6]: Active | Activity [7]: Active | Activity [8]: Active | Activity [9]: Active | Activity [10]: Active | Activity [11]: Non-Toxic | Activity [12]: Non-Toxic | Activity [13]: Non-Toxic | Activity [14]: Active | Activity [15]: Active | Activity [16]: 579.92 ng/mL
